According to ChEMBL document CHEMBL1142915, “Synthesis, structure, and estrogenic activity of 4-amino-3-(2-methylbenzyl)coumarins on human breast carcinoma cells” (Bioorg Med Chem, 2007):
Calls of active or inactive are those of the source. The rule behind the calls is not given here. Residues, ends and D or L forms follow the SMILES beside them. *: point of attachment. Cbz = O=C(OCc1ccccc1)*

Experiments:
MDA-MB-231 = test: Effect on proliferation of estrogen receptor deficient MDA-MB-231 cells at 1 uM after 3 days; assay type: functional, cell-based; details: Homo sapiens
Summary of the method: (§1)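 Cells were held at least 2 days in phenol red-free DMEM with 10% charcoal-stripped FBS at 37 °C and 5% CO2, then plated at 10^4 cells/cm2. On day 1 the medium was replaced with medium containing compound at 10^-6 M. On day 4 cells were trypsinized and counted electronically. Values are % of untreated control, mean of four determinations ±SD, by ANOVA with Dunnett's test.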

MCF7 [1] = test: Inhibition of increase in proliferation of estrogen receptor expressing MCF7 cells at 10 uM after 3 days; assay type: functional, cell-based; details: Homo sapiens
MCF7 [2] = test: Down regulation of estrogen receptor expression in MCF7 cells at 1 uM after 24 hrs; assay type: functional, cell-based; details: Homo sapiens
Summary of the method: (§2)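 MCF-7 cells were kept at least 2 days in phenol red-free DMEM with 10% charcoal-stripped FBS, seeded on glass coverslips at 10^4 cells/cm2, and treated 2 days later for 24 h. After fixation they were immunostained for ERα with HC-20 rabbit antiserum (1:40, 60 min, Triton-permeabilized) and Texas Red amplification. Median nuclear gray level was measured over about 80–120 nuclei per culture and expressed relative to untreated control. Statistics: Kruskal–Wallis with Dunn's test.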

MCF7 [3] = test: Increase in proliferation of estrogen receptor expressing MCF7 cells at 1 uM after 3 days; assay type: functional, cell-based; details: Homo sapiens; summary of the method: as §1
Estrogen receptor = molecular target: T1, Estrogen receptor (Homo sapiens, UniProt P03372); test: Activity at ER assessed as enhancement of estrogen response element-driven gene transactivation in MVLN cells after 24 hrs by luciferase reporter gene assay relative to control
T1 sequence (P03372 whole entry): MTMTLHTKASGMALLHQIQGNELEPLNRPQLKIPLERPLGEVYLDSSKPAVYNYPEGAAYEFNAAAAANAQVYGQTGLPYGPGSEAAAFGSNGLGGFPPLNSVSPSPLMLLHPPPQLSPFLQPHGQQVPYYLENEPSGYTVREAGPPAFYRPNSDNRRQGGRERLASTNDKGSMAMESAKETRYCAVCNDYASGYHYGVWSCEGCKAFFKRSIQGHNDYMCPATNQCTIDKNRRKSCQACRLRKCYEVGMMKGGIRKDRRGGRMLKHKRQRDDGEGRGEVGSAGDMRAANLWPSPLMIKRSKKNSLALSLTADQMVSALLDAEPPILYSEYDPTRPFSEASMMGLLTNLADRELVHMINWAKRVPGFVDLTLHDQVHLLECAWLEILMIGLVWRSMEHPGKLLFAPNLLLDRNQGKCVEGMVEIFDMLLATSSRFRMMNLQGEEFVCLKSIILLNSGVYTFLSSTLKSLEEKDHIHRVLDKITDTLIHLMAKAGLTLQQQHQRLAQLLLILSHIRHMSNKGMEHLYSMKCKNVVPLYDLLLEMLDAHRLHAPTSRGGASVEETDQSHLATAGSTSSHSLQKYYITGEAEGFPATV

[4] = molecular target: T2, Estrogen receptor (Homo sapiens) (UniProt P03372); test: Displacement of [3H]17beta-estradiol from estrogen receptor relative to estradiol
T2 sequence (whole entry): T1 sequence (P03372 whole entry)
Summary of the method: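 Purified recombinant human ERα, diluted in 1 mg/mL BSA, adsorbed onto hydroxyapatite, washed, then incubated overnight at 0–4 °C with 1 nM [3H]E2 plus increasing amounts of cold E2 or test compound. HAP-bound radioactivity was extracted with ethanol and counted by liquid scintillation. RBA = […] × 100.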

MCF7 [5] = test: Down regulation of estrogen receptor expression in MCF7 cells at 1 nM after 24 hrs; assay type: functional, cell-based; details: Homo sapiens; summary of the method: as §2
MCF7 [6] = test: Abrogation of estrogen receptor down regulation in MCF7 cells at 10 uM after 7 hrs; details: Homo sapiens

In the case of CCCCCNc1c(Cc2ccccc2C)c(=O)oc2cc(OC)ccc12, the Activity (MDA-MB-231) is reported as “inactive”.

Cc1ccccc1Cc1c(NCCc2ccccc2)c2ccccc2oc1=O was tested, and the Activity (MDA-MB-231) was “inactive”.

With C[C@]12CC[C@@H]3c4ccc(O)cc4C[C@@H](CCCCCCCCC[S+]([O-])CCCC(F)(F)C(F)(F)F)[C@H]3[C@@H]1CC[C@@H]2O (some centres undefined) the Activity (MCF7 [1]) was “Active”.

Cc1ccccc1Cc1c(NC2CCCCC2)c2ccccc2oc1=O was tested, and the Activity (MCF7 [2]) was “Active”, the Activity (MCF7 [3]) was “Active” and the Activity (MDA-MB-231) was “inactive”.

CCCCCCCCCCCCNc1c(Cc2ccccc2C)c(=O)oc2ccccc12 was tested, and the EC50 (Estrogen receptor) was 100 nM and the Activity (MDA-MB-231) was “inactive”.

With Cc1ccccc1Cc1c(NC2CCCC2)c2ccccc2oc1=O the RBA [4] was less than 0.1%, the Activity (MCF7 [2]) was “Active” and the Activity (MCF7 [3]) was “Active”. The Activity (MDA-MB-231) was “inactive”.

In the case of C[C@]12CC[C@@H]3c4ccc(O)cc4CC[C@H]3[C@@H]1CC[C@@H]2O, the Activity (MCF7 [5]) is reported as “Active”.

In the case of CC(C)C[C@@H](C=O)NC(=O)[C@H](CC(C)C)NC(=O)[C@H](CC(C)C)NC(=O)OCc1ccccc1 (Cbz-Leu-Leu-Leu-aldehyde), the Activity (MCF7 [6]) is reported as “Active”.
